17 molecules from BindingDB's records for doi:10.1016/j.bmc.2008.06.044 (University of Montreal, 2008) can be followed below.

Some results are limits rather than exact numbers.

The nature of assay [1]: Inhibition of recombinant galectin 3 in human O type red blood cells by hemagglutinination assay.
Assay [2] can be described thus: Inhibition of recombinant galectin 1 in human O type red blood cells by hemagglutinination assay.
For assay [3], the target named is Galectin-3 (Homo sapiens, UniProt P17931). Briefly: Inhibition of recombinant galectin 3 in human O type red blood cells by hemagglutinination assay. A digest of the protocol:
(§1)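 Human type O erythrocytes were fixed with 3% glutaraldehyde in PBS containing 0.0025% NaN3, then used at 0.0025% final. Galectin at 1 µM was incubated with the RBCs, with or without a range of inhibitor concentrations, at 37 °C for 30 min. RBC aggregation was then scored, in triplicate.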

Assay [4] deals with Galectin-1 (Homo sapiens, UniProt P09382). Briefly: Inhibition of recombinant galectin 1 in human O type red blood cells by hemagglutinination assay. In a few lines:
as §1

A word on the IC50: it is the point on the concentration scale where inhibition reaches its midpoint.

Sequence of Galectin-1 (P09382 whole entry): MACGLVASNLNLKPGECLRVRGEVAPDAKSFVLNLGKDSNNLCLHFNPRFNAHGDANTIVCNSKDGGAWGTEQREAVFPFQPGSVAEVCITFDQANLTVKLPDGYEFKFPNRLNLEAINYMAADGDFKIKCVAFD
Sequence of Galectin-3 (P17931 whole entry): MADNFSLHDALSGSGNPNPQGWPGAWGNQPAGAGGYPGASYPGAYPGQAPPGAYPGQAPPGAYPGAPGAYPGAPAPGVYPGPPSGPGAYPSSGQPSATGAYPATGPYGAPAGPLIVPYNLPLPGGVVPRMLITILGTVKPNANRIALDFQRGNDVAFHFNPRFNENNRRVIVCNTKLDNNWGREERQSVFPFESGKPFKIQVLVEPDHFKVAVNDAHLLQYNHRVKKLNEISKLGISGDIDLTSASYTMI

Consider `OC[C@@H]1O[C@H](O[C@@H]2[C@@H](O)[C@H](O)[C@@H](SCC#CC#CCS[C@@H]3O[C@H](CO)[C@@H](O[C@@H]4O[C@H](CO)[C@H](O)[C@H](O)[C@H]4O)[C@H](O)[C@H]3O)O[C@H]2CO)[C@@H](O)[C@H](O)[C@@H]1O` [(2S,3R,4S,5R,6R)-2-((2R,3S,4R,5R,6S)-6-(6-((2R,3S,4S,5R,6S)-3,4-dihydroxy-6-(hydroxymethyl)-5-((2R,3S,4R,5S,6S)-3,4,5-trihydroxy-6-(hydroxymethyl)-tetrahydro-2H-pyran-2-yloxy)-tetrahydro-2H-pyran-2-ylthio)hexa-2,4-diynylthio)-4,5-dihydroxy-2-(hydroxymethyl)-tetrahydro-2H-pyran-3-yloxy)-6-(hydroxymethyl)-tetrahydro-2H-pyran-3,4,5-triol], for which the IC50 came to 0.16 mM in assay [1] and 0.3 mM in assay [2].
For `C=C(C[C@@H]1O[C@H](CO)[C@H](O)[C@H](O)[C@H]1O)c1cccc([N+](=O)[O-])c1` [(2R,3R,4R,5R,6S)-2-(hydroxymethyl)-6-(2-(3-nitrophenyl)allyl)-tetrahydro-2H-pyran-3,4,5-triol], in that order: more than 5 mM and 5 mM.
Regarding `OC[C@H]1O[C@H](O)[C@H](O)[C@@H](O)[C@H]1O` [GALACTOSE], the IC50 in assay [3] and in assay [4] was 50 mM throughout.
As for `OC[C@H]1O[C@@H](C/C=C/c2cccc(/C=C/C[C@@H]3O[C@H](CO)[C@H](O)[C@H](O)[C@H]3O)c2)[C@H](O)[C@@H](O)[C@H]1O` [(2S,3R,4R,5R,6R)-2-((12S,14R,15R,16R,17R,E)-3-((E)-3-((2S,3R,4R,5R,6R)-3,4,5-trihydroxy-6-(hydroxymethyl)-tetrahydro-2H-pyran-2-yl)prop-1-enyl)cinnamyl)-6-(hydroxymethyl)-tetrahydro-2H-pyran-3,4,5-triol], the IC50 in assay [1] was more than 5 mM; in assay [2] it was 5 mM.
For `OC[C@@H]1O[C@H](O[C@@H]2[C@@H](O)[C@H](O)[C@@H](n3cc(CS[C@@H]4O[C@H](CO)[C@@H](O[C@@H]5O[C@H](CO)[C@H](O)[C@H](O)[C@H]5O)[C@H](O)[C@H]4O)nn3)O[C@H]2CO)[C@@H](O)[C@H](O)[C@@H]1O` [(2S,3R,4S,5R,6R)-2-((2R,3S,4R,5R,6S)-6-((1-((2S,3S,4S,5R,6S)-3,4-dihydroxy-6-(hydroxymethyl)-5-((2R,3S,4R,5S,6S)-3,4,5-trihydroxy-6-(hydroxymethyl)-tetrahydro-2H-pyran-2-yloxy)-tetrahydro-2H-pyran-2-yl)-1H-1,2,3-triazol-4-yl)methylthio)-4,5-dihydroxy-2-(hydroxymethyl)-tetrahydro-2H-pyran-3-yloxy)-6-(hydroxymethyl)-tetrahydro-2H-pyran-3,4,5-triol], the values for the IC50 in assay [1] and in assay [2] were 0.16 mM and 0.3 mM, respectively.
For `C#CCS[C@@H]1O[C@H](CO)[C@H](O)[C@H](O)[C@H]1O` [(2R,3R,4S,5R,6S)-2-(hydroxymethyl)-6-(prop-2-ynylthio)-tetrahydro-2H-pyran-3,4,5-triol], in that order: 2.5 mM and more than 5 mM.
For `OC[C@@H]1O[C@H](O[C@@H]2[C@@H](O)[C@H](O)[C@@H](n3cc(CS[C@@H]4O[C@H](CO)[C@H](O)[C@H](O)[C@H]4O)nn3)O[C@H]2CO)[C@@H](O)[C@H](O)[C@@H]1O` [(2S,3R,4S,5R,6R)-2-((1-((2S,3S,4S,5R,6S)-3,4-dihydroxy-6-(hydroxymethyl)-5-((2R,3S,4R,5S,6S)-3,4,5-trihydroxy-6-(hydroxymethyl)-tetrahydro-2H-pyran-2-yloxy)-tetrahydro-2H-pyran-2-yl)-1H-1,2,3-triazol-4-yl)methylthio)-6-(hydroxymethyl)-tetrahydro-2H-pyran-3,4,5-triol], in that order: 0.6 mM and 0.3 mM.
As for `OC[C@@H]1O[C@H](n2cc(CS[C@@H]3O[C@H](CO)[C@H](O)[C@H](O)[C@H]3O)nn2)[C@@H](O)[C@H](O)[C@@H]1O` [(2R,3R,4S,5R,6S)-2-(hydroxymethyl)-6-((1-((2S,3S,4R,5S,6S)-3,4,5-trihydroxy-6-(hydroxymethyl)-tetrahydro-2H-pyran-2-yl)-1H-1,2,3-triazol-4-yl)methylthio)-tetrahydro-2H-pyran-3,4,5-triol], the IC50 in assay [1] is 2.5 mM; in assay [2] it was more than 5 mM.
For `CC(=O)C[C@@H]1O[C@H](CO)[C@H](O)[C@H](O)[C@H]1O` [1-((2S,3R,4R,5R,6R)-3,4,5-trihydroxy-6-(hydroxymethyl)-tetrahydro-2H-pyran-2-yl)propan-2-one], in that order: 5 mM and more than 5 mM.
For `OC[C@@H]1O[C@H](SCC#Cc2ccc(C#CCS[C@@H]3O[C@H](CO)[C@H](O)[C@H](O)[C@H]3O)cc2)[C@@H](O)[C@H](O)[C@@H]1O` [(2R,3S,4S,5R,6S)-2-(hydroxymethyl)-6-(3-(4-(3-((2R,3S,4R,5S,6S)-3,4,5-trihydroxy-6-(hydroxymethyl)-tetrahydro-2H-pyran-2-ylthio)prop-1-ynyl)phenyl)prop-2-ynylthio)-tetrahydro-2H-pyran-3,4,5-triol], the IC50 was more than 5 mM in assay [1] and 2.5 mM in assay [2].
For the molecule `OC[C@@H]1O[C@H](SCC#CC#CCS[C@@H]2O[C@H](CO)[C@H](O)[C@H](O)[C@H]2O)[C@@H](O)[C@@H](O)[C@@H]1O` [Dimeric galactoside], the IC50 was more than 5 mM in assay [1] and 5 mM in assay [2].
The matching figures for `C=C(C[C@@H]1O[C@H](CO)[C@H](O)[C@H](O)[C@H]1O)c1ccc(OC)cc1` [(2R,3R,4R,5R,6S)-2-(hydroxymethyl)-6-(2-(4-methoxyphenyl)allyl)-tetrahydro-2H-pyran-3,4,5-triol]: 5 mM and more than 5 mM.
Consider `C#CCS[C@@H]1O[C@H](CO)[C@@H](O[C@@H]2O[C@H](CO)[C@H](O)[C@H](O)[C@H]2O)[C@H](O)[C@H]1O` [(2S,3R,4S,5R,6R)-2-((2R,3S,4R,5R,6S)-4,5-dihydroxy-2-(hydroxymethyl)-6-(prop-2-ynylthio)-tetrahydro-2H-pyran-3-yloxy)-6-(hydroxymethyl)-tetrahydro-2H-pyran-3,4,5-triol], for which the IC50 was 0.3 mM in assay [1] and 0.6 mM in assay [2].
The matching figures for `OC[C@@H]1O[C@H](n2cc(CS[C@@H]3O[C@H](CO)[C@@H](O[C@@H]4O[C@H](CO)[C@H](O)[C@H](O)[C@H]4O)[C@H](O)[C@H]3O)nn2)[C@@H](O)[C@H](O)[C@@H]1O` [(2S,3R,4S,5R,6R)-2-((2R,3S,4R,5R,6S)-4,5-dihydroxy-2-(hydroxymethyl)-6-((1-((2S,3S,4R,5S,6S)-3,4,5-trihydroxy-6-(hydroxymethyl)-tetrahydro-2H-pyran-2-yl)-1H-1,2,3-triazol-4-yl)methylthio)-tetrahydro-2H-pyran-3-yloxy)-6-(hydroxymethyl)-tetrahydro-2H-pyran-3,4,5-triol]: 0.3 mM and 0.6 mM.
For `COC(=O)/C=C/C[C@@H]1O[C@H](CO)[C@H](O)[C@H](O)[C@H]1O` [(E)-Methyl 4-(beta-D-galactopyranosyl)-but-2-enoate], in that order: 5 mM and 5 mM.
Take `C/C=C/[C@@H]1O[C@H](CO)[C@H](O)[C@H](O)[C@H]1O` [(2R,3R,4R,5R,6S,E)-2-(hydroxymethyl)-6-(prop-1-enyl)-tetrahydro-2H-pyran-3,4,5-triol]: the IC50 in assay [1] and in assay [2] was more than 5 mM each time.
As to `OC[C@H]1O[C@@H](C/C=C/c2ccccc2)[C@H](O)[C@@H](O)[C@H]1O` [(2S,3R,4R,5R,6R)-2-cinnamyl-6-(hydroxymethyl)-tetrahydro-2H-pyran-3,4,5-triol], the IC50 in assay [1] and in assay [2] was more than 5 mM in each case.
